Measurements gathered from unrelated publications.
Compare with care: the assays were run in different laboratories.
Target: Serine/threonine-protein kinase mTOR (MTOR, Homo sapiens, UniProt P42345)

CN1CCN(C(=O)c2ccc(NC(=O)Nc3ccc(N(C)c4ccnc(Nc5ccc(CS(C)(=O)=O)cc5)n4)cc3)cc2)CC1 — remaining binding (binding; 1 µM): 100%
Cc1cc(O)c(-c2ccc([C@@H](C)CN(C)C)cc2)c2c1[nH]c(=O)c1sccc12 — inhibition (cell-free assay; inhibitor; 0.1 µM): 9.2%
C=CC(=O)N1CCC([C@@H]2CCNc3c(C(N)=O)c(-c4ccc(Oc5ccccc5)cc4)nn32)CC1 — inhibition (enzyme activity; inhibitor; 1 µM): 0%
COc1ccc2oc(-c3ccc4nc(N)oc4c3)c/c(=N\c3ccccc3NC(=O)CCN)c2c1 — remaining signal (cell-free assay; 1 µM): 7%
C1=C/COCc2cc(ccc2OCCN2CCCC2)Nc2nccc(n2)-c2cccc(c2)COC/1 — remaining binding (binding; 0.1 µM): 72%
COc1ccc2[nH]c3c4[nH]c5ccc(OC)cc5c4c4c(c3c2c1)C(=O)NC4=O — remaining binding (binding; 1 µM): 100%
CCCCC(=O)Nc1ccc(-c2ccc3ncn(CCC)c(=O)c3c2)cn1 — remaining binding (binding; competition with immobilised ligand; 0.5 µM): 67%
CO[C@@H]1[C@H](N(C)C(=O)c2ccccc2)C[C@H]2O[C@]1(C)n1c3ccccc3c3c4c(c5c6ccccc6n2c5c31)C(=O)NC4 — inhibition (enzyme activity; inhibitor; 1 µM): 0%
